What was measured:
[1] = melting temperature; fluorescence melt of hairpins on a sequencing array, two-state fit, raised by 9.35 °C to match UV melts; conditions: sodium 0.088 M
Outline: (§1)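 Melting temperature and folding enthalpy were obtained by bootstrapped two-state fitting. Fits used Cy3 fluorescence of library hairpins with annealed Cy3 and quencher oligos on a sequenced MiSeq flow cell, imaged in 50 mM Na-HEPES pH 8.0, 25 mM NaCl in 2.5 °C steps up to 60 °C and normalised to pre-quench Cy3 and control constructs. Four replicates were combined by inverse-variance weighting, and fitted temperatures were raised by 9.35 °C to match UV melts.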

[2] = folding enthalpy; higher = less favourable; fluorescence melt of hairpins on a sequencing array, two-state fit; conditions: sodium 0.088 M
Outline: as §1

GTTAGGCCGAAAGGCAAC (((..(((....))))))
Tm [1]: 32.1 °C
folding enthalpy [2]: -9.31 kcal/mol

GTTAGGGAAACCTAAC ((((((....))))))
Tm [1]: 48.4 °C
folding enthalpy [2]: -30.8 kcal/mol

GTTAGGGGAAACCCTGAC ((.((((....)))).))
Tm [1]: 45.6 °C
folding enthalpy [2]: -28.4 kcal/mol

GTTAGGGGAAACCTTAAC ((((.((....)).))))
Tm [1]: 33.4 °C
folding enthalpy [2]: -22.3 kcal/mol

GTTAGTGAAAACTAAC ((((((....))))))
Tm [1]: 49.3 °C
folding enthalpy [2]: -33.4 kcal/mol

GTTAGTGGAAACACTAGC (.(((((....))))).)
Tm [1]: 40 °C
folding enthalpy [2]: -21.1 kcal/mol

GTTAGTGGAAACACTGAC ((.((((....)))).))
Tm [1]: 44.7 °C
folding enthalpy [2]: -24.2 kcal/mol

GTTATACGAAAGTACAAC (((.(((....))).)))
Tm [1]: 33.2 °C
folding enthalpy [2]: -17.4 kcal/mol

GTTATCACGAAAGTGAAC (((..(((....))))))
Tm [1]: 28.5 °C
folding enthalpy [2]: -10.2 kcal/mol

GTTATCGGAAACGATGAC ((.((((....)))).))
Tm [1]: 47.1 °C
folding enthalpy [2]: -25.2 kcal/mol

GTTATGGGAAACCACAAC (((.(((....))).)))
Tm [1]: 29.2 °C
folding enthalpy [2]: -14.9 kcal/mol

GTTATGGGAAACCGTAAC ((((.((....)).))))
Tm [1]: 44.2 °C
folding enthalpy [2]: -33.2 kcal/mol

GTTCAAGGAAACTTGGAC ((.((((....)))).))
Tm [1]: 43.7 °C
folding enthalpy [2]: -20.7 kcal/mol

GTTCACACGAAAGTGAAC (((..(((....))))))
Tm [1]: 49.2 °C
folding enthalpy [2]: -23.8 kcal/mol

GTTCACGAAAGTGTCAAC ((((((....)))..)))
Tm [1]: 28.6 °C
folding enthalpy [2]: -10.7 kcal/mol

GTTCACGGAAACGTGAGC (.(((((....))))).)
Tm [1]: 52.1 °C
folding enthalpy [2]: -22.2 kcal/mol

GTTCAGGGAAACCTGAAC (((((((....)))))))
Tm [1]: 60.4 °C
folding enthalpy [2]: -43.2 kcal/mol

GTTCATGGAAACATGGAC ((.((((....)))).))
Tm [1]: 46.3 °C
folding enthalpy [2]: -27.7 kcal/mol

GTTCCACGAAAGTGAAC (((.(((....))))))
Tm [1]: 41.8 °C
folding enthalpy [2]: -17.7 kcal/mol

GTTCCACGAAAGTGCAAC (((.(((....))).)))
Tm [1]: 33.5 °C
folding enthalpy [2]: -16.9 kcal/mol

GTTCCACGAAAGTGTAAC (((.(((....))).)))
Tm [1]: 38.4 °C
folding enthalpy [2]: -26.2 kcal/mol

GTTCCAGAAATGGAAC ((((((....))))))
Tm [1]: 53.4 °C
folding enthalpy [2]: -32.2 kcal/mol

GTTCCAGGAAACTGAAAC (((.(((....))).)))
Tm [1]: 30.4 °C
folding enthalpy [2]: -19.4 kcal/mol

GTTCCAGGAAACTGGGAC ((.((((....)))).))
Tm [1]: 49.3 °C
folding enthalpy [2]: -27.6 kcal/mol

GTTCCCCCGAAAGGGAAC (((..(((....))))))
Tm [1]: 51.6 °C
folding enthalpy [2]: -34.7 kcal/mol

GTTCCCCGAAAGGGAAAC (((.(((....))).)))
Tm [1]: 46.5 °C
folding enthalpy [2]: -19.3 kcal/mol

GTTCCCGAAAGGGATAAC ((((((....)))..)))
Tm [1]: 36.5 °C
folding enthalpy [2]: -10.2 kcal/mol

GTTCCCGAAAGGGCAAC ((((((....))).)))
Tm [1]: 40.4 °C
folding enthalpy [2]: -14.7 kcal/mol

GTTCCGGGAAACCAGAAC ((((.((....)).))))
Tm [1]: 38.7 °C
folding enthalpy [2]: -31.7 kcal/mol

GTTCCGGGAAACCGGAAC (((((((....)))))))
Tm [1]: 68.7 °C
folding enthalpy [2]: -30.1 kcal/mol

GTTCCGGGAAACCGGGAC ((.((((....)))).))
Tm [1]: 57.4 °C
folding enthalpy [2]: -35.5 kcal/mol

GTTCCGGGAAACTGGGAC ((.((.(....).)).))
Tm [1]: 41.4 °C
folding enthalpy [2]: -28.2 kcal/mol

GTTCCTCGAAAGAGAAC (((.(((....))))))
Tm [1]: 36.3 °C
folding enthalpy [2]: -24.1 kcal/mol

GTTCCTGGAAACAGGGAC ((.((((....)))).))
Tm [1]: 50.8 °C
folding enthalpy [2]: -35.1 kcal/mol

GTTCGACGAAAGTCTAAC (((.(((....))).)))
Tm [1]: 42.5 °C
folding enthalpy [2]: -24.8 kcal/mol

GTTCGAGCGAAAGCTAAC (((..(((....))))))
Tm [1]: 24.6 °C
folding enthalpy [2]: -7.3 kcal/mol

GTTCGAGGAAACTCAAAC (((.(((....))).)))
Tm [1]: 31 °C
folding enthalpy [2]: -13.8 kcal/mol

GTTCGAGGAAACTCGGAC ((.((((....)))).))
Tm [1]: 51.3 °C
folding enthalpy [2]: -40.9 kcal/mol

GTTCGCCCGAAAGGGAAC (((..(((....))))))
Tm [1]: 35.9 °C
folding enthalpy [2]: -13.9 kcal/mol

GTTCGCCGAAAGGCTAAC (((.(((....))).)))
Tm [1]: 44.7 °C
folding enthalpy [2]: -19.6 kcal/mol

GTTCGCGAAAGCGCAAC ((((((....))).)))
Tm [1]: 45.6 °C
folding enthalpy [2]: -13.9 kcal/mol

GTTCGCGAAAGCGCTAAC ((((((....)))..)))
Tm [1]: 25.1 °C
folding enthalpy [2]: -9.92 kcal/mol

GTTCGCGAAAGCGGAAC ((((((....))).)))
Tm [1]: 54.4 °C
folding enthalpy [2]: -17.6 kcal/mol

GTTCGCGAAAGCGTGAAC ((((((....)))..)))
Tm [1]: 40.5 °C
folding enthalpy [2]: -13 kcal/mol

GTTCGCGAAAGCGTTAAC ((((((....)))..)))
Tm [1]: 27.8 °C
folding enthalpy [2]: -10.9 kcal/mol

GTTCGCGGAAACGCGAGC (.(((((....))))).)
Tm [1]: 59.2 °C
folding enthalpy [2]: -15.7 kcal/mol

GTTCGCGGAAACGCGGAC ((.((((....)))).))
Tm [1]: 60.7 °C
folding enthalpy [2]: -26.6 kcal/mol

GTTCGGCGAAAGCCAAAC (((.(((....))).)))
Tm [1]: 46.5 °C
folding enthalpy [2]: -15.5 kcal/mol

GTTCGGGGAAACTCGAAC (((((.(....).)))))
Tm [1]: 51.3 °C
folding enthalpy [2]: -30.8 kcal/mol

GTTCGTGGAAACATGGAC ((.(.((....)).).))
Tm [1]: 34.7 °C
folding enthalpy [2]: -16.1 kcal/mol

GTTCTACGAAAGTAAAC (((.(((....))))))
Tm [1]: 27.6 °C
folding enthalpy [2]: -10.8 kcal/mol

GTTCTAGGAAACTAGAGC (.(((((....))))).)
Tm [1]: 35.6 °C
folding enthalpy [2]: -24.7 kcal/mol

GTTCTCCGAAAGGACAAC (((.(((....))).)))
Tm [1]: 30 °C
folding enthalpy [2]: -15.6 kcal/mol

GTTCTCGAAAGAGAGAAC ((((((....)))..)))
Tm [1]: 46.4 °C
folding enthalpy [2]: -25.1 kcal/mol

GTTCTCGAAAGAGCAAC ((((((....))).)))
Tm [1]: 32.7 °C
folding enthalpy [2]: -17 kcal/mol

GTTCTCGAAAGAGGTAAC ((((((....)))..)))
Tm [1]: 22.7 °C
folding enthalpy [2]: -8.25 kcal/mol

GTTCTCGGAAACGAGAGC (.(((((....))))).)
Tm [1]: 48.2 °C
folding enthalpy [2]: -27.5 kcal/mol

GTTCTCTCGAAAGAGAAC (((..(((....))))))
Tm [1]: 51.1 °C
folding enthalpy [2]: -34.5 kcal/mol

GTTCTGAAAAGAAC (((((....)))))
Tm [1]: 47 °C
folding enthalpy [2]: -27.5 kcal/mol

GTTCTGCGAAAGCATAAC (((.(((....))).)))
Tm [1]: 43.7 °C
folding enthalpy [2]: -25 kcal/mol

GTTCTGGCGAAAGCCAAC (((..(((....))))))
Tm [1]: 19.8 °C
folding enthalpy [2]: -7.18 kcal/mol

GTTCTGGGAAACCAGAGC (.(((((....))))).)
Tm [1]: 46.3 °C
folding enthalpy [2]: -24.2 kcal/mol

GTTCTGGGAAACTAGAGC (.(((.(....).))).)
Tm [1]: 24.9 °C
folding enthalpy [2]: -8.92 kcal/mol

GTTCTTCCGAAAGGAAAC (((..(((....))))))
Tm [1]: 27.5 °C
folding enthalpy [2]: -13.6 kcal/mol

GTTCTTCGAAAGAATAAC (((.(((....))).)))
Tm [1]: 33.6 °C
folding enthalpy [2]: -15.6 kcal/mol

GTTCTTGAAAAAGAAC ((((((....))))))
Tm [1]: 46.9 °C
folding enthalpy [2]: -34.2 kcal/mol

GTTCTTGGAAACAGGAAC ((((.((....)).))))
Tm [1]: 39.9 °C
folding enthalpy [2]: -34.1 kcal/mol

GTTGAACCGAAAGGTAAC (((..(((....))))))
Tm [1]: 31.1 °C
folding enthalpy [2]: -12.9 kcal/mol

GTTGAAGGAAACTCCAAC ((((.((....)).))))
Tm [1]: 29.5 °C
folding enthalpy [2]: -17.5 kcal/mol

GTTGAAGGAAACTTCAAC (((((((....)))))))
Tm [1]: 54.2 °C
folding enthalpy [2]: -51.5 kcal/mol

GTTGACGAAAGTCAAAAC ((((((....)))..)))
Tm [1]: 38.4 °C
folding enthalpy [2]: -11.5 kcal/mol

GTTGACGAAAGTCATAAC ((((((....)))..)))
Tm [1]: 33.5 °C
folding enthalpy [2]: -12.9 kcal/mol

GTTGACGAAAGTCGCAAC ((((((....)))..)))
Tm [1]: 31 °C
folding enthalpy [2]: -13.3 kcal/mol

GTTGACGAAAGTCGGAAC ((((((....)))..)))
Tm [1]: 32.7 °C
folding enthalpy [2]: -8.87 kcal/mol

GTTGACGAAAGTCTCAAC ((((((....)))..)))
Tm [1]: 28 °C
folding enthalpy [2]: -9.94 kcal/mol

GTTGACGAAAGTCTTAAC ((((((....)))..)))
Tm [1]: 28.1 °C
folding enthalpy [2]: -10 kcal/mol

GTTGAGACGAAAGTCAAC (((..(((....))))))
Tm [1]: 38.4 °C
folding enthalpy [2]: -15.6 kcal/mol

GTTGAGCGAAAGCTAAAC (((.(((....))).)))
Tm [1]: 48 °C
folding enthalpy [2]: -26.5 kcal/mol

GTTGAGGGAAACCTTAAC (((.(((....))).)))
Tm [1]: 37 °C
folding enthalpy [2]: -31.4 kcal/mol

GTTGAGGGAAACCTTGAC ((..(((....)))..))
Tm [1]: 29.7 °C
folding enthalpy [2]: -12 kcal/mol

GTTGAGGGAAACTTCAAC (((((.(....).)))))
Tm [1]: 40.5 °C
folding enthalpy [2]: -33.6 kcal/mol

GTTGATGAAAATCAAC ((((((....))))))
Tm [1]: 52.4 °C
folding enthalpy [2]: -33.9 kcal/mol

GTTGCACCGAAAGGTAAC (((..(((....))))))
Tm [1]: 30.4 °C
folding enthalpy [2]: -14.4 kcal/mol

GTTGCAGCGAAAGCTAAC (((..(((....))))))
Tm [1]: 29.2 °C
folding enthalpy [2]: -11.6 kcal/mol

GTTGCAGGAAACTACAAC ((((.((....)).))))
Tm [1]: 37 °C
folding enthalpy [2]: -27.6 kcal/mol

GTTGCCGAAAGGCACAAC ((((((....)))..)))
Tm [1]: 35.7 °C
folding enthalpy [2]: -8.02 kcal/mol

GTTGCCGAAAGGCCGAAC ((((((....)))..)))
Tm [1]: 27.1 °C
folding enthalpy [2]: -7.22 kcal/mol

GTTGCCGGAAACGGCAGC (.(((((....))))).)
Tm [1]: 57.5 °C
folding enthalpy [2]: -14.4 kcal/mol

GTTGCGCCGAAAGGCAAC (((..(((....))))))
Tm [1]: 42.4 °C
folding enthalpy [2]: -13.2 kcal/mol

GTTGCGCGAAAGCGTAAC (((.(((....))).)))
Tm [1]: 58.1 °C
folding enthalpy [2]: -29.8 kcal/mol

GTTGCTCGAAAGAGAAAC (((.(((....))).)))
Tm [1]: 48 °C
folding enthalpy [2]: -32.3 kcal/mol
